Broadly, the MIC is the lowest concentration that inhibits growth of the organism.

Results on eight molecules are retold here after ChEMBL document CHEMBL1125136, “Quinolone antibacterial agents substituted at the 7-position with spiroamines. Synthesis and structure-activity relationships” (1990).

One assay relates to Enterococcus faecalis. Nature of the assay: Evaluated for minimum inhibitory concentration against gram-positive bacteria Staphylococcus faecalis MGH-2.
The next assay has as its system Pseudomonas. In words: Evaluated for minimum inhibitory concentration against gram-negative bacteria Pseudomonas rettgeri H1771. Type of assay: functional. In outline:
(§1)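 Broth microdilution MIC by standard technique. Values come from duplicate experiments and are stated as accurate to ±50%.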

Assay [1] concerns Escherichia coli. In words: In vivo protective dose was determined in mouse protection assay in Escherichia coli Vogel after subcutaneous administration. The conditions noted are these: sc, read-out: PD50. Type of assay: functional. In outline: (§2)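 Female Charles River CD-1 mice were given an acute, lethal, systemic infection. A single dose of compound was given at the time of challenge, by the route stated in the line, with 16 animals per dose level. The read-out is the median protective dose (PD50, mg/kg). Per the footnote, values come from 16 animals per test, with a mean variation of ±34%.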

For the next assay, the system named is Klebsiella pneumoniae. Nature of the assay: Evaluated for minimum inhibitory concentration against gram-negative bacteria Klebsiella pneumoniae MGH-2. Type of assay: functional. In outline:
as §1

The subject of assay [2] is Escherichia coli. In words: Evaluated for minimum inhibitory concentration against gram-negative bacteria Escherichia coli Vogel. Type of assay: functional. Summed up: as §1
The test system of assay [3] is Escherichia coli. In words: In vivo protective dose for mouse protection assay in Escherichia coli Vogel after peroral administration. The class given is functional. Conditions: po, read-out: PD50. Summed up: as §2
For assay [4], the system named is Staphylococcus aureus. Nature of the assay: Evaluated for minimum inhibitory concentration against […] bacteria Staphylococcus aureus H228. The class given is functional. In outline:
as §1

In assay [5] the test system is Staphylococcus aureus. In words: Evaluated for minimum inhibitory concentration against […] bacteria Staphylococcus aureus UC-76. The class given is functional. Summed up:
as §1

For a further assay, the system named is Pseudomonas aeruginosa. In words: Evaluated for minimum inhibitory concentration against gram-negative bacteria Pseudomonas aeruginosa UI-18. Type of assay: functional. Summed up: as §1
A further assay has as its system Enterobacter cloacae. In words: Evaluated for minimum inhibitory concentration against gram-negative bacteria Enterobacter cloacae HA 2646. Type of assay: functional.
Assay [6] relates to Escherichia coli. In words: Evaluated for minimum concentration needed to produce linear DNA at an intensity relative to oxolinic acid at 10 mg/mL. by gyrase mediated cleavage of DNA in Escherichia coli 560. The class given is functional. Conditions: read-out: MIC.
The test system of a further assay is Streptococcus pyogenes. In words: Evaluated for minimum inhibitory concentration against gram-positive bacteria Streptococcus pyogenes C203.
Assay [7] is described as follows: Evaluated for minimum inhibitory concentration against […] bacteria […] SV-1. The class given is functional. Summed up:
as §1

Molecules are shown by their SMILES. ≈ marks a conversion by molar mass, not a printed value.

For the molecule `CCn1cc(C(=O)O)c(=O)c2cc(F)c(N3CCC4(CCNC4)C3)nc21.Cl` (stereo not given), the MIC amounted to 1.6 µg/mL against Enterococcus faecalis; 12.5 µg/mL in the assay with Pseudomonas; 3.1 µg/mL against Klebsiella pneumoniae; 0.8 µg/mL in the assay on Escherichia coli [2]; 3.1 µg/mL in the assay on Staphylococcus aureus [4]; 0.4 µg/mL in the assay on Staphylococcus aureus [5]. In addition, the MIC against Pseudomonas aeruginosa is 0.8 µg/mL; in the assay with Enterobacter cloacae, 0.8 µg/mL; with Streptococcus pyogenes, 0.2 µg/mL; in assay [7], 0.8 µg/mL. Besides, the values for the ED50 in the assay on Escherichia coli [1] and in the assay on Escherichia coli [3] were 28 mg/kg and > 100 mg/kg, respectively. Further, the minimum concentration for gyrase-mediated DNA cleavage in the assay with Escherichia coli [6] amounted to 5 µg/mL.
Consider `CCN1CCC2(CCN(c3c(F)cc4c(=O)c(C(=O)O)cn(C5CC5)c4c3F)C2)C1` (stereo not given), for which the MIC in the assay on Enterococcus faecalis is 0.1 µg/mL (≈ 0.24 µM); in the assay with Pseudomonas, 0.4 µg/mL (≈ 0.958 µM); in the assay on Klebsiella pneumoniae it was 0.2 µg/mL (≈ 0.479 µM); in the assay with Escherichia coli [2] it was 0.1 µg/mL (≈ 0.24 µM); with Staphylococcus aureus [4], 0.1 µg/mL (≈ 0.24 µM); in the assay on Staphylococcus aureus [5], 0.025 µg/mL (≈ 0.0599 µM). The MIC in the assay on Pseudomonas aeruginosa was 1.6 µg/mL (≈ 3.83 µM); with Enterobacter cloacae, 0.2 µg/mL (≈ 0.479 µM); with Streptococcus pyogenes, 0.2 µg/mL (≈ 0.479 µM); in [7], 0.2 µg/mL (≈ 0.479 µM). Besides, in the assay with Escherichia coli [6], the minimum concentration for gyrase-mediated DNA cleavage came out at 0.5 µg/mL.
In the case of `CCn1cc(C(=O)O)c(=O)c2cc(F)c(N3CCNCC3)cc21` [NORFLOXACIN], the MIC is 3.1 µg/mL (≈ 9.71 µM) with Enterococcus faecalis; 0.2 µg/mL (≈ 0.626 µM) against Pseudomonas; 0.2 µg/mL (≈ 0.626 µM) against Klebsiella pneumoniae; 0.1 µg/mL (≈ 0.313 µM) in the assay on Escherichia coli [2]; 3.1 µg/mL (≈ 9.71 µM) against Staphylococcus aureus [4]; 0.4 µg/mL (≈ 1.25 µM) against Staphylococcus aureus [5]. In addition, the minimal inhibitory concentration (MIC) worked out at 0.8 µg/mL (≈ 2.51 µM) in the assay on Pseudomonas aeruginosa, 0.1 µg/mL (≈ 0.313 µM) with Enterobacter cloacae, 3.1 µg/mL (≈ 9.71 µM) in the assay on Streptococcus pyogenes and 3.1 µg/mL (≈ 9.71 µM) in assay [7]. Further, the minimum concentration for gyrase-mediated DNA cleavage in the assay on Escherichia coli [6] turned out to be 5.2 µg/mL.
`CCn1cc(C(=O)O)c(=O)c2cc(F)c(N3CCCC4(CCCNC4)C3)nc21` (stereo not given): the MIC turned out to be 12.5 µg/mL (≈ 32.2 µM) against Enterococcus faecalis; 100 µg/mL (≈ 257 µM) against Pseudomonas; 25 µg/mL (≈ 64.4 µM) in the assay on Klebsiella pneumoniae; 12.5 µg/mL (≈ 32.2 µM) in the assay with Escherichia coli [2]; 6.3 µg/mL (≈ 16.2 µM) in the assay with Staphylococcus aureus [4]; 3.1 µg/mL (≈ 7.98 µM) against Staphylococcus aureus [5]. Besides, the MIC is 50 µg/mL (≈ 129 µM) against Pseudomonas aeruginosa, 25 µg/mL (≈ 64.4 µM) with Enterobacter cloacae, 50 µg/mL (≈ 129 µM) in the assay with Streptococcus pyogenes and 12.5 µg/mL (≈ 32.2 µM) in assay [7]. For the same molecule, in the assay with Escherichia coli [6], the minimum concentration for gyrase-mediated DNA cleavage was 50 µg/mL.
Take `NC1CCN(c2c(F)cc3c(=O)c(C(=O)O)cn(C4CC4)c3c2F)C1` (stereo not given): the MIC against Enterococcus faecalis was determined as 0.05 µg/mL (≈ 0.143 µM); against Pseudomonas it was 0.05 µg/mL (≈ 0.143 µM); with Klebsiella pneumoniae it was 0.025 µg/mL (≈ 0.0716 µM); in the assay with Escherichia coli [2], 0.013 µg/mL (≈ 0.0372 µM); in the assay with Staphylococcus aureus [4] it was 0.05 µg/mL (≈ 0.143 µM); against Staphylococcus aureus [5], 0.025 µg/mL (≈ 0.0716 µM). In addition, the MIC amounted to 0.1 µg/mL (≈ 0.286 µM) against Pseudomonas aeruginosa, 0.025 µg/mL (≈ 0.0716 µM) against Enterobacter cloacae, 0.25 µg/mL (≈ 0.716 µM) in the assay on Streptococcus pyogenes and 0.05 µg/mL (≈ 0.143 µM) in assay [7]. The minimum concentration for gyrase-mediated DNA cleavage with Escherichia coli [6] turned out to be 0.1 µg/mL.
For the molecule `CCNCC1CCN(c2c(F)cc3c(=O)c(C(=O)O)cn(CC)c3c2F)C1` (stereo not given) [MERAFLOXACIN], the MIC against Enterococcus faecalis worked out at 0.1 µg/mL (≈ 0.264 µM); in the assay on Pseudomonas it was 0.4 µg/mL (≈ 1.05 µM); in the assay with Klebsiella pneumoniae, 0.2 µg/mL (≈ 0.527 µM); against Escherichia coli [2], 0.1 µg/mL (≈ 0.264 µM); against Staphylococcus aureus [4] it was 0.1 µg/mL (≈ 0.264 µM); against Staphylococcus aureus [5], 0.05 µg/mL (≈ 0.132 µM). Moreover, the MIC is 1.6 µg/mL (≈ 4.22 µM) in the assay with Pseudomonas aeruginosa, 0.2 µg/mL (≈ 0.527 µM) in the assay with Enterobacter cloacae, 0.1 µg/mL (≈ 0.264 µM) in the assay on Streptococcus pyogenes and 0.1 µg/mL (≈ 0.264 µM) in assay [7]. Besides, the minimum concentration for gyrase-mediated DNA cleavage in the assay on Escherichia coli [6] came to 2.5 µg/mL.
With `CCn1cc(C(=O)O)c(=O)c2cc(F)c(N3CCC4(CCN(C)C4)C3)cc21` (stereo not given), the MIC in the assay on Enterococcus faecalis was found to be 0.4 µg/mL (≈ 1.07 µM); against Pseudomonas, 3.1 µg/mL (≈ 8.3 µM); in the assay on Klebsiella pneumoniae, 0.8 µg/mL (≈ 2.14 µM); against Escherichia coli [2] it was 0.2 µg/mL (≈ 0.536 µM); in the assay on Staphylococcus aureus [4] it was 0.8 µg/mL (≈ 2.14 µM); in the assay with Staphylococcus aureus [5], 0.1 µg/mL (≈ 0.268 µM). In addition, the minimal inhibitory concentration (MIC) against Pseudomonas aeruginosa came to 3.1 µg/mL (≈ 8.3 µM); with Enterobacter cloacae it was 0.2 µg/mL (≈ 0.536 µM); in the assay with Streptococcus pyogenes, 0.4 µg/mL (≈ 1.07 µM); in assay [7], 0.4 µg/mL (≈ 1.07 µM). Besides, the minimum concentration for gyrase-mediated DNA cleavage in the assay on Escherichia coli [6] was determined as 5 µg/mL.
Regarding `CCn1cc(C(=O)O)c(=O)c2cc(F)c(N3CCC4(CCCN4)C3)c(F)c21.Cl` (stereo not given), the MIC with Enterococcus faecalis is 3.1 µg/mL; against Pseudomonas, 0.8 µg/mL; in the assay with Klebsiella pneumoniae, 0.4 µg/mL; against Escherichia coli [2] it was 0.2 µg/mL; in the assay on Staphylococcus aureus [4], 1.6 µg/mL; in the assay on Staphylococcus aureus [5], 0.8 µg/mL. Also, the MIC against Pseudomonas aeruginosa is 1.6 µg/mL; with Enterobacter cloacae, 0.2 µg/mL; against Streptococcus pyogenes, 1.6 µg/mL; in assay [7] it was 1.6 µg/mL. The minimum concentration for gyrase-mediated DNA cleavage in the assay with Escherichia coli [6] worked out at 2.5 µg/mL.
